Experimental data taken from paper PMC3546139 (Molecular cancer therapeutics, 2012).
Where two headings read alike, the source gives them in different places.

Columns and labels:
[1] = tested on: FOM103 normal human melanocytes; assay: MTS cell viability assay, FOM103; type: cell-based; conditions: Melanocyte, read-out: IC50, cell viability (MTS)
[2] = Survival and body weight of mice, daily i.p. injection for seven days; type: in vivo; conditions: 0.127 µmoles i.p. daily, 7 days of treatment, n = 3
In short: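 Mice received test compound intraperitoneally once daily for seven days at 0.032–0.064, 0.127 or 0.127–0.254 µmoles depending on agent, n = 3 per group. Survival and body-weight change were recorded.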

[3] = tested on: UACC903 melanoma cells (metastatic); assay: MTS cell viability assay, UACC 903; type: cell-based; conditions: Homo sapiens, read-out: IC50, cell viability (MTS)
melanoma cells = assay: MTS cell viability assay, melanoma cells; type: cell-based; conditions: Homo sapiens, read-out: average IC50 for killing melanoma cells
cultured cells = conditions: cited from earlier work
[4] = tested on: 1205 Lu melanoma cells (metastatic); assay: MTS cell viability assay, 1205 Lu; type: cell-based; conditions: Homo sapiens, 24 h, read-out: IC50, cell viability (MTS)
[5] = doses of 200 mg per day, cited from earlier work
[6] = tested on: FF2441 human fibroblast cells; assay: MTS cell viability assay, FF2441; type: cell-based; conditions: read-out: IC50, cell viability (MTS)
[7] = tested on: sporadic melanomas with mutant V600EB-Raf; conditions: melanoma patients; cited from earlier work
[8] = tested on: COX-2 expression in 1205 Lu and UACC 903 cells; assay: Western blot of COX-2 / COX-1 expression after MAP kinase pathway inhibitors; type: cell-based, human
In short: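 Melanoma cells (1.5×10^6/100 mm dish) were treated 48 h after plating for 6–72 h with a B-Raf inhibitor (0.2–20 µmol/L) or a MEK inhibitor (2.5–50 µmol/L). Separately, cells were nucleofected with 100 pmoles siRNA against V600E B-Raf, MEK1, MEK2, ERK1 or ERK2, with lysates taken at day 4 or 6. Blots were probed for COX-1 and COX-2 and detected by enhanced chemiluminescence.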

Cc1ccc(-c2cc(C(F)(F)F)nn2-c2ccc(S(N)(=O)=O)cc2)cc1 [Celecoxib, 4-[5-(4-methylphenyl)-3-(trifluoromethyl)-1H-pyrazol-1-yl]benze nesulfonamide]
IC50 ([1]; 48 h): > 100 µM
IC50 ([1]; 72 h): 68 ± 1.2 µM
IC50 [1]: > 100 µM
animal mortality [2]: death of all animals
IC50 ([3]; UACC-903, 24 h): > 100 µM
IC50 ([3]; UACC-903, 48 h): > 100 µM
IC50 (melanoma cells): 55.6 µM
concentrations required to induce apoptosis of cultured cells (cultured cells): 25 to 100 µmol/L
concentrations required to trigger apoptosis in cultured cells (cultured cells): 25 to 100 µmol/L
IC50 [4]: > 100 µM
side effects associated with clinical use ([5]; ref 15, 16): cardiovascular side effects
side effects associated with clinical use ([5]; ref 33): cardiovascular side-effects
IC50 ([6]; FF2441, 24 h): > 100 µM
IC50 ([6]; FF2441, 48 h): > 100 µM

CCCS(=O)(=O)Nc1ccc(F)c(C(=O)c2c[nH]c3ncc(-c4ccc(Cl)cc4)cc23)c1F [PLX-4032]
response rates [7]: up to 80%
COX-2 protein expression ([8]; 1205 Lu cells): decreased COX-2 protein expression beginning after 12 h of treatment
COX-2 protein expression ([8]; UACC 903 cells): significant decrease was seen from 24 h of treatment
COX-1 expression ([8]; either cell line (1205 Lu, UACC 903)): no changes were observed in COX-1 expression

N#CC(=C(/N)Sc1ccccc1N)/C(C#N)=C(/N)Sc1ccccc1N [U0126]
levels of COX-2 protein and COX-1 ([8]; 1205 Lu and UACC 903 cell lines): reduced levels of COX-2 protein without affecting COX-1
